From PMC4266334 (Journal of Medicinal Chemistry, 2014) come the findings set out here.

The test system of one assay is pancreas MiaPaca2. Kind of assay: MTT toxicity assay, MiaPaca2. In kind it is cell-based, human. Conditions: read-out: IC50 MiaPaca2, 24 h incubation, mean ± SD (n = 4). The method, boiled down:
(§1)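 Cells were seeded at 5 × 10^4/well for Jurkat or 10^4/well for adherent lines, which attached 24 h. Test compound was added at several concentrations in triplicate for 24 h at 37 °C, 5% CO2, and read by modified MTT reduction.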

The test system of assay [1] is triple negative breast MDA-MB-231. Put plainly: MTT toxicity assay, MDA-MB-231. To be noted: read-out: IC50 MDA-MB-231, 24 h incubation, mean ± SD (n = 4). The class given is cell-based, human.
For the next assay, the system named is leukemia Jurkat-T. Put plainly: MTT toxicity assay, Jurkat. To be noted: read-out: IC50 Jurkat, 24 h incubation, mean ± SD (n = 4). The class given is cell-based, human. The method, boiled down:
as §1

Assay [2] relates to human renal proximal tubular cells (RPTC). Kind of assay: XTT assay for RPTC cells. In kind it is cell-based. To be noted: read-out: IC50 RPTC; XTT assay 24 h. The method, boiled down: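 Primary human renal proximal tubular cells were grown in RenaLife medium (0.5% FBS, growth factors) at 37 °C, 5% CO2. They were seeded at 5 × 10^3/well and grown 24 h. Test compound from fresh aqueous stock was given at 0.1–200 μM final for 24 h. XTT absorbance was read at 450 nm and survival calculated against untreated cells. IC50 is mean ± SE of at least two experiments in triplicate.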

The subject of a further assay is plasmid (pBR322) DNA. Put plainly: Electrophoresis mobility shift assay. In kind it is binding. Conditions: 37 °C, 20 h, Tris/HCl buffer, up to drug/DNA ratio 2.0. A digest of the protocol:
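pBR322 DNA (20 μg/mL) in 5 mM Tris/HCl, 50 mM NaClO4, pH 7.39 was incubated with test compound at 0.25–2.0 metal complex:DNA bp. Incubation was 37 °C, 20 h, in the dark, with free DNA and cisplatin-DNA controls. Samples ran on 1% agarose in TAE for 1.5 h at 80 V and were stained 30 min with GelRed.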

Assay [3] has as its system nontumorigenic human embryonic kidney cells HEK293T. Kind of assay: MTT toxicity assay, HEK-293T. In kind it is cell-based. To be noted: read-out: IC50 HEK-293T, 24 h incubation, mean ± SD (n = 4). The method, boiled down:
(§2)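 Adherent cells (10^4/well) attached for 24 h, then test compound was added at several concentrations in triplicate for 24 h at 37 °C, 5% CO2. Proliferation was read by a modified MTT-reduction method.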

Another assay concerns prostate DU-145. Kind of assay: MTT toxicity assay, DU-145. To be noted: read-out: IC50 DU-145, 24 h incubation, mean ± SD (n = 4). The class given is cell-based, human. A digest of the protocol:
as §1

A further assay relates to lung A549. Put plainly: MTT toxicity assay, A549. In kind it is cell-based, human. Conditions: read-out: IC50 A549, 24 h incubation, mean ± SD (n = 4). The method, boiled down:
as §2

As for `N.N.[Cl][Pt][Cl]` [cisplatin], the 50% inhibitory concentration (IC50) in the assay with pancreas MiaPaca2 worked out at 76.5 ± 7.4 µM; in assay [1], 131 ± 18 µM; with leukemia Jurkat-T, 10.8 ± 1.2 µM; in assay [2] it was 46.4 ± 2.46 µM; in assay [3] it was 69 ± 6.7 µM; in the assay with prostate DU-145, 112 ± 33 µM. Also, in the assay on lung A549, the IC50 came out at 114 ± 9.1 µM. Besides, the “effect on electrophoretic mobility of plasmid pBR322” value in the assay with plasmid (pBR322) DNA is “both increase and decrease the mobility of the OC and the CCC forms”.
